Source: ChEMBL document CHEMBL3400013, “Synthesis and biological activity evaluation of hydrazone derivatives based on a Tröger's base skeleton” (Bioorg Med Chem, 2015)
Activity calls are given as the source filed them. No cut-off for these calls is given here.

Columns and labels:
BJ [1] = experiment: Selectivity index, ratio of IC50 for human BJ cells to IC50 for human p53-/- HCT116 cells; assay type: functional
Candida albicans = experiment: Antifungal activity against Candida albicans up to 200 uM after 24 to 48 hrs by broth microdilution method; assay type: functional, organism-based
[2] = Metal chelating activity of the compound assessed as formation of Ni2+ complex by UV-vis spectrometry; assay type: physicochemical
[3] = Metal chelating activity of the compound assessed as formation of Mn2+ complex by UV-vis spectrometry; assay type: physicochemical
[4] = Metal chelating activity of the compound assessed as formation of Co2+ complex by UV-vis spectrometry; assay type: physicochemical
BJ [5] = experiment: Selectivity index, ratio of IC50 for human BJ cells to IC50 for human K562 cells; assay type: functional
Pseudomonas aeruginosa [6] = experiment: Antimicrobial activity against Pseudomonas aeruginosa CCM 395 up to 200 uM after 24 to 48 hrs by broth microdilution method; assay type: functional, organism-based
[7] = Metal chelating activity of the compound assessed as formation of Fe3+ complex by UV-vis spectrometry; assay type: physicochemical
BJ [8] = experiment: Cytostatic activity against human BJ cells after 72 hrs by MTT assay; assay type: ADME, cell-based
How it was run: (§1)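 Cells were seeded at 25,000–30,000 per well and pre-incubated for 24 h at 37°C in 5% CO2. Four-fold compound dilutions were added in duplicate and incubated for 72 h. MTT was added for 1–4 h, and formazan was dissolved in 10% aq SDS (pH 5.5) overnight at 37°C. OD was read at 540 nm. IC50 came from dose-response curves, mean ± SD of eight independent experiments.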

[9] = Metal chelating activity of the compound assessed as formation of Cr3+ complex by UV-vis spectrometry; assay type: physicochemical
A549 [10] = experiment: Cytostatic activity against human A549 cells after 72 hrs by MTT assay; assay type: functional, cell-based; conditions: A549, 72 h; how it was run: as §1
A549 [11] = experiment: Selectivity index, ratio of IC50 for human BJ cells to IC50 for human A549 cells; assay type: functional
[12] = Cytostatic activity against human CEM-DNR cells after 72 hrs by MTT assay; assay type: functional, cell-based; how it was run: as §1
Staphylococcus aureus [13] = experiment: Antimicrobial activity against Staphylococcus aureus CCM 3953 up to 200 uM after 24 to 48 hrs by broth microdilution method; assay type: functional, organism-based
MRC5 [14] = experiment: Cytostatic activity against human MRC5 cells after 72 hrs by MTT assay; assay type: ADME, cell-based; conditions: MRC5, 72 h; how it was run: as §1
[15] = Metal chelating activity of the compound assessed as formation of Cu2+ complex by UV-vis spectrometry; assay type: physicochemical
[16] = Cytostatic activity against human HCT116 cells after 72 hrs by MTT assay; assay type: functional, cell-based; conditions: HCT-116, 72 h; how it was run: as §1
CEM-DNR = experiment: Selectivity index, ratio of IC50 for human MRC5 cells to IC50 for human CEM-DNR cells; assay type: functional
HCT-116 [17] = experiment: Selectivity index, ratio of IC50 for human MRC5 cells to IC50 for human p53-/- HCT116 cells; assay type: functional
MRC5 [18] = experiment: Selectivity index, ratio of IC50 for human MRC5 cells to IC50 for human K562-TAX cells; assay type: functional
Escherichia coli [19] = experiment: Antimicrobial activity against Escherichia coli CCM 3954 up to 200 uM after 24 to 48 hrs by broth microdilution method; assay type: functional, organism-based
Nucleic Acid [20] = experiment: Binding affinity to DNA (unknown origin) assessed as DNA intercalation by UV-visible spectrophotometry in presence of Cu2+; assay type: nucleic-acid assay
Nucleic Acid [21] = experiment: Binding affinity to DNA (unknown origin) assessed as DNA intercalation by UV-visible spectrophotometry in presence of Co2+; assay type: nucleic-acid assay
[22] = test system: Staphylococcus haemolyticus; experiment: Antimicrobial activity against methicillin-resistant Staphylococcus haemolyticus A1/16568 up to 200 uM after 24 to 48 hrs by broth microdilution method; assay type: functional, organism-based
Escherichia coli [23] = experiment: Antimicrobial activity against multidrug-resistant Escherichia coli C/16702 up to 200 uM after 24 to 48 hrs by broth microdilution method; assay type: functional, organism-based
[24] = Metal chelating activity of the compound assessed as formation of Fe2+ complex by UV-vis spectrometry; assay type: physicochemical
BJ [25] = experiment: Selectivity index, ratio of IC50 for human BJ cells to IC50 for human HCT116 cells; assay type: functional
BJ [26] = experiment: Selectivity index, ratio of IC50 for human BJ cells to IC50 for human CCRF-CEM cells; assay type: functional; conditions: pooled result: one value given for 2 cell lines, strains, targets or settings
[27] = Metal chelating activity of the compound assessed as formation of Ca2+ complex by UV-vis spectrometry; assay type: physicochemical
Pichia kudriavzevii = experiment: Antifungal activity against Candida crusei up to 200 uM after 24 to 48 hrs by broth microdilution method; assay type: functional, organism-based
Nucleic Acid [28] = experiment: Binding affinity to DNA (unknown origin) assessed as DNA intercalation by UV-visible spectrophotometry; assay type: nucleic-acid assay
[29] = Cytostatic activity against human p53-/- HCT116 cells after 72 hrs by MTT assay; assay type: functional, cell-based; conditions: HCT-116, 72 h; how it was run: as §1
CCRF-CEM = experiment: Cytostatic activity against human CCRF-CEM cells after 72 hrs by MTT assay; assay type: functional, cell-based; how it was run: as §1
[30] = Metal chelating activity of the compound assessed as formation of Mg2+ complex by UV-vis spectrometry; assay type: physicochemical
Nucleic Acid [31] = experiment: Binding affinity to DNA (unknown origin) assessed as DNA intercalation by UV-visible spectrophotometry in presence of Fe3+; assay type: nucleic-acid assay
Enterococcus faecalis = experiment: Antimicrobial activity against Enterococcus faecalis CCM 4224 up to 200 uM after 24 to 48 hrs by broth microdilution method; assay type: functional, organism-based
K562 [32] = experiment: Selectivity index, ratio of IC50 for human MRC5 cells to IC50 for human K562 cells; assay type: functional
K562 [33] = experiment: Cytostatic activity against human K562 cells after 72 hrs by MTT assay; assay type: functional, cell-based; conditions: K562, 72 h; how it was run: as §1
BJ [34] = experiment: Selectivity index, ratio of IC50 for human BJ cells to IC50 for human K562-TAX cells; assay type: functional
A549 [35] = experiment: Selectivity index, ratio of IC50 for human MRC5 cells to IC50 for human A549 cells; assay type: functional
[36] = Metal chelating activity of the compound assessed as formation of Zn2+ complex by UV-vis spectrometry; assay type: physicochemical
Candida tropicalis = experiment: Antifungal activity against Candida tropicalis up to 200 uM after 24 to 48 hrs by broth microdilution method; assay type: functional, organism-based
[37] = Cytostatic activity against human K562-TAX cells after 72 hrs by MTT assay; assay type: functional, cell-based; how it was run: as §1
Candida parapsilosis = experiment: Antifungal activity against Candida parapsilosis up to 200 uM after 24 to 48 hrs by broth microdilution method; assay type: functional, organism-based
BJ [38] = experiment: Selectivity index, ratio of IC50 for human BJ cells to IC50 for human CEM-DNR cells; assay type: functional
Staphylococcus aureus [39] = experiment: Antimicrobial activity against methicillin-resistant Staphylococcus aureus MRSA 4591 up to 200 uM after 24 to 48 hrs by broth microdilution method; assay type: functional, organism-based
Nucleic Acid [40] = experiment: Binding affinity to DNA (unknown origin) assessed as DNA intercalation by UV-visible spectrophotometry in presence of Zn2+; assay type: nucleic-acid assay
Pseudomonas aeruginosa [41] = experiment: Antimicrobial activity against multidrug-resistant Pseudomonas aeruginosa A/16575 up to 200 uM after 24 to 48 hrs by broth microdilution method; assay type: functional, organism-based
Nucleic Acid [42] = experiment: Binding affinity to DNA (unknown origin) assessed as DNA intercalation by UV-visible spectrophotometry in presence of Ni2+; assay type: nucleic-acid assay
HCT-116 [43] = experiment: Selectivity index, ratio of IC50 for human MRC5 cells to IC50 for human HCT116 cells; assay type: functional

O=C(N/N=C/c1cc(Cl)ccc1O)c1ccc2c3c(ccc2c1)N1Cc2c(ccc4cc(C(=O)N/N=C/c5cc(Cl)ccc5O)ccc24)N(C3)C1
Ratio IC50 (BJ [1]): 1 | Activity (Candida albicans): inactive | Activity [2]: Active | Activity [3]: Not Active | Activity [4]: Active | Ratio IC50 (BJ [5]): 1 | Activity (Pseudomonas aeruginosa [6]): inactive | Activity [7]: Active | IC50 (BJ [8]): > 100 µM | Activity [9]: Not Active | IC50 (A549 [10]): > 100 µM | Ratio IC50 (A549 [11]): 1 | IC50 [12]: > 100 µM | Activity (Staphylococcus aureus [13]): inactive | IC50 (MRC5 [14]): > 100 µM | Activity [15]: Active | IC50 [16]: > 100 µM | Ratio IC50 (CEM-DNR): 1 | Ratio IC50 (HCT-116 [17]): 1 | Ratio IC50 (MRC5 [18]): 1 | Activity (Escherichia coli [19]): inactive | Activity (Nucleic Acid [20]): Active | Activity (Nucleic Acid [21]): Active | Activity [22]: inactive | Activity (Escherichia coli [23]): inactive | Activity [24]: Not Active | Ratio IC50 (BJ [25]): 1 | Ratio IC50 (BJ [26]): 2.4 | Activity [27]: Not Active | Activity (Pichia kudriavzevii): inactive | Activity (Nucleic Acid [28]): inactive | IC50 [29]: > 100 µM | IC50 (CCRF-CEM): 42.1 µM | Activity [30]: Not Active | Activity (Nucleic Acid [31]): Active | Activity (Enterococcus faecalis): inactive | Ratio IC50 (K562 [32]): 1 | IC50 (K562 [33]): > 100 µM | Ratio IC50 (BJ [34]): 1 | Ratio IC50 (A549 [35]): 1 | Activity [36]: Active | Activity (Candida tropicalis): inactive | IC50 [37]: > 100 µM | Activity (Candida parapsilosis): inactive | Ratio IC50 (BJ [38]): 1 | Activity (Staphylococcus aureus [39]): inactive | Activity (Nucleic Acid [40]): Active | Activity (Pseudomonas aeruginosa [41]): inactive | Activity (Nucleic Acid [42]): Active | Ratio IC50 (HCT-116 [43]): 1
